Article PMC6308033 (Molecular Metabolism, 2018)

What was measured:
[1] = test system: brain endothelial cell (capillary vs parenchyma); assay: Capillary depletion: complete transfer across the brain endothelial cell; assay type: in vivo, mouse; conditions: 10 min after IV injection, n = 3
Method in brief: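 Urethane-anaesthetised male and female mice (3–6 months) received a 0.2 mL IV injection of 1 × 10^6 cpm 125I-labelled test peptide plus 5 × 10^5 cpm 99mTc-albumin in 1% BSA/lactated Ringer's. Brain was homogenised and spun at 5400 g for 15 min at 4 °C. The capillary pellet was separated from the parenchymal supernatant, and the parenchyma was vascular-corrected using 99mTc-albumin. Ratios were (cpm/g tissue)/(cpm/μL serum).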

[2] = test system: blood–brain barrier of WT and Ghsr null mice; assay: Multiple-time regression analysis of blood-to-brain influx; assay type: in vivo, mouse; conditions: for Vi, initial volume of distribution in brain (vascular binding): WT mice, whole brain, y-intercept of B/S ratio vs exposure time, mean ± SEM
Method in brief: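 Male and female mice (3–6 months) were anaesthetised with 0.15 mL 40% urethane i.p. They received 1 × 10^6 cpm (~20 ng) 125I-labelled peptide plus 5 × 10^5 cpm 99mTc-albumin via jugular vein, in 0.2 mL 1% BSA/lactated Ringer's. Carotid blood was taken at 1–10 min, and serum and brain were gamma-counted. Brain/serum ratios (μL/g) were plotted against exposure time (Patlak): the slope gave Ki and the intercept gave Vi.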

blood–brain barrier = conditions: cited from earlier work; for Direction and saturability of BBB transport: mouse brain, brain-to-blood and blood-to-brain
[3] = human serum; cited from earlier work

Substance	Capillary/serum ratio [1] [µL/g]	Transport rate relative to the other three ghrelin forms ([2]; BBB transport rate in mice, hDAG vs mDAG, hAG, mAG)	Vi, initial volume of distribution in brain (vascular binding) [2] [µL/g]	Direction and saturability of BBB transport (blood–brain barrier)	Degradation of AG into DAG (blood–brain barrier; same time frame (10 min))	Half-life [3] [min]
human DAG [hDAG]	1.0 ± 0.30	approximately three times faster	1.775 ± 0.81			
human AG [hAG]			1.192 ± 0.57	bidirectional and saturable manner		
mouse DAG [mDAG]			2.265 ± 0.75	unidirectionally and in an unsaturable manner		
mouse AG [mAG]			2.847 ± 0.57	bidirectional and saturable manner		
acyl ghrelin [AG]					not degraded into DAG	~10
